Data as given in ChEMBL document CHEMBL4024804 (J Med Chem, 2018).
Calls of active or inactive are those of the source. No cut-off for these calls is given here.

Experiments:
M14 = experiment: Cytotoxicity against human M14 cells after 72 hrs by MTS assay; type: functional, cell-based; details: M14, 72 h
Summary of the method: (§1)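 Melanoma cells grown in DMEM with 10% FBS and seeded at 1800–3500 cells per well, then incubated overnight. Cells treated for 72 h with 10 concentrations from 0.03 nM to 1 μM, with DMSO vehicle, in four replicates. MTS added for at least 1 h at 37 °C and absorbance read at 490 nm. IC50 obtained by nonlinear regression.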

RPMI-7951 [1] = experiment: Cytotoxicity against human RPMI7951 cells after 72 hrs by MTS assay; type: functional, cell-based; details: RPMI-7951, 72 h; summary of the method: as §1
A-375 [2] = experiment: Cytotoxicity against human A375 cells after 72 hrs by MTS assay; type: functional, cell-based; details: A-375, 72 h; summary of the method: as §1
[3] = Acute toxicity in nude mouse administered as qd for 5 days; details: in vivo
Summary of the method: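 Nude mice, 6–8 weeks old; compound formulated in PEG300 and given as five continuous daily administrations, then monitored for acute toxicity. A single-dose acute MTD was estimated first.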

A-375 [4] = experiment: Antitumor activity against human A375 cells xenografted in nude mouse assessed as tumor growth inhibition at 15 mg/kg, ip administered every other day for 2 weeks relative to control; type: functional; details: A-375, ip, 336 h, read-out: TGI
Summary of the method: (§2)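 Nude mice 6–8 weeks old; 2 × 10^6 A375 cells in FBS-free medium with Matrigel injected sc into dorsal flank. At about 100 mm3 mice were randomized, n = 8. Drug in 2:1 PEG300/PBS given ip every other day. Volume measured by caliper three times weekly (a × b2 × 0.5).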

A-375 [5] = experiment: Induction of apoptosis in human A375 cells xenografted in nude mouse assessed as increase in cleaved caspase-3 levels at 15 mg/kg, ip administered every other day for 2 weeks by immunohistochemical analysis; type: functional, organism-based
Summary of the method: (§3)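 Formalin-fixed, paraffin-embedded A375 xenograft tumors from mice dosed ip every other day (2:1 PEG300/PBS). Serial sections immunostained with rabbit anti-cleaved caspase 3 antibody by the ABC-DAB method.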

A-375 [6] = experiment: Antitumor activity against human A375 cells xenografted in nude mouse assessed as decrease in tumor weight at 30 mg/kg, ip administered every other day for 2 weeks; type: functional, organism-based
Summary of the method: (§4)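 Nude mice (6–8 weeks) injected subcutaneously in dorsal flank with 2 × 10^6 A375 cells in Matrigel. At ~100 mm3, randomized (n = 8). Compound given ip every other day in 2:1 PEG300/PBS; vehicle equal parts PEG300/PBS. Tumors weighed at sacrifice; mean ± SEM, ANOVA with Dunnett's test versus vehicle.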

Liver = experiment: Half life in human liver microsomes by UPLC-MS analysis; type: ADME, microsome
Summary of the method: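 Compound at 10 mM in DMSO diluted into human liver microsomes (0.6381 mg/mL protein) in 0.1 M potassium phosphate pH 7.4 with EDTA. NADPH regenerating system added, incubated at 37 °C for 0–4 h in triplicate. Quenched with cold acetonitrile containing warfarin as internal standard, analysed by UPLC–MS SIR. ke from log-linear regression; t1/2 = ln 2/ke.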

A-375 [7] = experiment: Induction of morphological changes in human A375 cells xenografted in nude mouse assessed as less microvessel density at 15 mg/kg, ip administered every other day for 2 weeks by immunohistochemical analysis; type: functional, organism-based
Tubulin (Sus scrofa) = experiment: Inhibition of tubulin (porcine brain) polymerization measured every min for 50 mins
RPMI-7951 [8] = experiment: Antimigratory activity in human RPMI7951 cells at 5 nM after 18 hrs by wound healing assay; type: functional, cell-based
RPMI-7951 [9] = experiment: Antimigratory activity in human RPMI7951 cells assessed as wound closure at 25 nM after 18 hrs (reference value: 71.8 +/- 1.8%); type: functional
A-375 [10] = experiment: Antimigratory activity in human A375 cells assessed as wound closure at 5 nM after 22 hrs (reference value: 60.7 +/- […]); type: functional
A-375 [11] = experiment: Antimigratory activity in human A375 cells assessed as wound closure at 25 nM after 22 hrs (reference value: 60.7 +/- […]); type: functional
[12] = Antitumor activity against human PC3-TxR cells xenografted in nude mouse assessed as tumor growth inhibition at 30 mg/kg, ip administered every other day for 3 weeks; type: functional; details: 504 h, read-out: TGI
Summary of the method: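 Nude mice 6–8 weeks old; 2.5 × 10^6 PC-3/TxR cells with Matrigel injected sc into dorsal flank. […] At about 100 mm3 mice were randomized, n = 7. Drug in 2:1 PEG300/PBS given ip every other day. Caliper volume a × b2 × 0.5. TGI computed from start and end mean volumes relative to the vehicle group.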

Homo sapiens [13] = species on record: Homo sapiens; experiment: Inhibition of tubulin polymerization in human WM164 cells assessed as decrease in polymeric tubulin filaments at 100 nM after 18 hrs using DAPI by immunofluorescence-based confocal microscopic method; type: cell-based
Summary of the method: (§5)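 WM164 cells on glass coverslips (125 000 cells/well), incubated overnight, treated 18 h with 100 nM compound or DMSO vehicle. Stained with anti-α-tubulin and Alexa Fluor 647 anti-mouse IgG, mounted in DAPI-containing medium, and imaged by confocal microscopy.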

A-375 [14] = experiment: Antitumor activity against human A375 cells xenografted in nude mouse assessed as tumor growth inhibition at 30 mg/kg, ip administered every other day for 2 weeks relative to control; type: functional; details: A-375, ip, 336 h, read-out: TGI; summary of the method: as §2
A-375 [15] = experiment: Antitumor activity against human A375 cells xenografted in nude mouse assessed as decrease in tumor weight at 15 mg/kg, ip administered every other day for 2 weeks; type: functional, organism-based; summary of the method: as §4
A-375 [16] = experiment: Induction of morphological changes in human A375 cells xenografted in nude mouse assessed as less microvessel density at 30 mg/kg, ip administered every other day for 2 weeks by immunohistochemical analysis; type: functional, organism-based
Homo sapiens [17] = species on record: Homo sapiens; experiment: Inhibition of tubulin polymerization in human WM164 cells assessed as increase in cytoplasmic soluble tubulin levels at 100 nM after 18 hrs using DAPI by immunofluorescence-based confocal microscopic method; type: cell-based; summary of the method: as §5
PC-3 = experiment: Cytotoxicity against human PC3 cells after 72 hrs by MTS assay; type: functional, cell-based; details: PC-3, 72 h
Summary of the method: (§6)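 Cells treated 72 h at 10 concentrations, 0.03 nM–1 μM, n = 4. MTS read at 490 nm; IC50 by nonlinear regression. RI = resistant IC50 / parental IC50.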

DU-145 = experiment: Cytotoxicity against human DU145 cells after 72 hrs by MTS assay; type: functional, cell-based; details: DU-145, 72 h; summary of the method: as §6
[18] = Cytotoxicity against human DU145-TxR cells after 72 hrs by MTS assay; type: functional, cell-based; summary of the method: as §6
RPMI-7951 [19] = experiment: Antimigratory activity in human RPMI7951 cells after 18 hrs by wound healing assay; type: functional, cell-based
Summary of the method: (§7)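 A375 and RPMI7951 monolayers seeded overnight (200 000 cells/well, triplicate), scratched with a pipet tip, washed, then given medium with 5 or 25 nM compound; untreated control wells. Imaged at 0 h and at 18 h (RPMI7951) or 22 h (A375); wound channel area measured and percent closure calculated. Dunnett's test versus control.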

Homo sapiens [20] = species on record: Homo sapiens; experiment: Inhibition of tubulin polymerization in human WM164 cells assessed as fragmentation of microtubules at 100 nM after 18 hrs using DAPI by immunofluorescence-based confocal microscopic method; type: cell-based; summary of the method: as §5
[21] = Resistance index, ratio of IC50 for human DU145-TxR cells to IC50 for human DU145 cells; type: functional; summary of the method: as §6
RPMI-7951 [22] = experiment: Antimigratory activity in human RPMI7951 cells assessed as wound closure at 5 nM after 18 hrs (reference value: 71.8 +/- 1.8%); type: functional
[23] = Cytotoxicity against human PC3-TxR cells after 72 hrs by MTS assay; type: functional, cell-based; summary of the method: as §6
A-375 [24] = experiment: Induction of apoptosis in human A375 cells xenografted in nude mouse assessed as increase in cleaved caspase-3 levels at 30 mg/kg, ip administered every other day for 2 weeks by immunohistochemical analysis; type: functional, organism-based; summary of the method: as §3
[25] = Resistance index, ratio of IC50 for human PC3-TxR cells to IC50 for human PC3 cells; type: functional
Summary of the method: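 Cells were treated 72 h with 10 concentrations from 0.03 nM to 1 μM, four replicates, A490 read. IC50 by nonlinear regression. RI = IC50 resistant / IC50 parental.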

A-375 [26] = experiment: Antimigratory activity in human A375 cells after 22 hrs by wound healing assay; type: functional, cell-based; summary of the method: as §7

In the case of `COc1ccc2c(c1)CCCN2c1nc(C)nc2[nH]ncc12`, the IC50 (M14) is reported as over 1000 nM, the IC50 (RPMI-7951 [1]) is reported as over 1000 nM and the IC50 (A-375 [2]) is reported as over 1000 nM.
Compound `COc1ccc2c(c1)CCCN2c1nc(Cl)nc2ccoc12` has an IC50 (M14) of 3.3 nM, an MTD at 120 h [3] of 30 mg/kg and an inhibition in vivo at 15 mg/kg (A-375 [4]) of 66.5%. For the same compound, the IC50 (RPMI-7951 [1]) was 5.1 nM, the Activity (A-375 [5]) was “Active” and the IC50 (A-375 [2]) was 3.2 nM. The Activity (A-375 [6]; 15 mg/kg, in the assay text read “at 15 mg/kg” for “at 30 mg/kg”) was “Active”, the t1/2 (Liver) was 19.2 min and the Activity (A-375 [7]) was “Active”. The inhibition (Tubulin (Sus scrofa)) was “Dose-dependent effect”.
Work on `COc1ccc2c(c1)CCCN2c1nc(Cl)nc2c1cnn2C` yielded an IC50 (M14) of over 1000 nM, an IC50 (RPMI-7951 [1]) of over 1000 nM and an IC50 (A-375 [2]) of over 1000 nM.
Compound `COc1ccc2c(c1)C(O)CCN2c1nc(Cl)nc2ncccc12` (configuration not stated) has an IC50 (M14) of 52.6 nM, an IC50 (RPMI-7951 [1]) of 41.9 nM and an IC50 (A-375 [2]) of 36.1 nM.
With `COc1ccc2c(c1)CCCN2c1nc(Cl)nc2cccnc12` the IC50 (M14) was 4.2 nM, the IC50 (RPMI-7951 [1]) was 4.4 nM and the IC50 (A-375 [2]) was 4 nM.
For `COc1cc2c(c(OC)c1OC)-c1ccc(OC)c(=O)cc1[C@@H](NC(C)=O)CC2` [COLCHICINE], the Activity (RPMI-7951 [8]) was “inactive”, the Activity (RPMI-7951 [9]) was 42.8% and the Activity (A-375 [10]) was 46%. The Activity (A-375 [11]) was 20.7%.
For `COc1ccc2c(c1)CCCN2c1nc(Cl)nc2ncccc12`, the inhibition in vivo at 30 mg/kg [12] was 55.6%, the IC50 (M14) was 5.5 nM and the inhibition (Homo sapiens [13]) was “Active”. The MTD at 120 h [3] was 50 mg/kg, the inhibition in vivo at 30 mg/kg (A-375 [14]) was 72.3% and the Activity (A-375 [15]) was “Active”. For the same compound, the Activity (A-375 [16]) was “Active”, the inhibition in vivo at 15 mg/kg (A-375 [4]) was 57.1% and the inhibition (Homo sapiens [17]) was “Active”. It also gave an IC50 (RPMI-7951 [1]) of 8.2 nM, an IC50 (PC-3) of 12.7 nM and an IC50 (DU-145) of 18.3 nM. For the same compound, the IC50 [18] was 19.9 nM, the Activity (RPMI-7951 [19]) was “Dose-dependent effect” and the Activity (A-375 [5]) was “Active”. The inhibition (Homo sapiens [20]) was “Active”, the “Ratio IC50” value [21] was 1.1 and the IC50 (A-375 [2]) was 5.6 nM. For the same compound, the Activity (RPMI-7951 [22]) was 46.4%, the Activity (A-375 [6]; 30 mg/kg) was “Active” and the Activity (RPMI-7951 [9]) was 25.5%. For the same compound, the IC50 [23] was 8.7 nM, the Activity (A-375 [24]) was “Active” and the Activity (A-375 [10]) was 36.4%. For the same compound, the t1/2 (Liver) was 84 min, the Activity (A-375 [11]) was 16.9% and the Activity (A-375 [7]) was “Active”. The inhibition (Tubulin (Sus scrofa)) was “Dose-dependent effect”, the “Ratio IC50” value [25] was 0.7 and the Activity (A-375 [26]) was “Dose-dependent effect”.
Work on `COc1ccc(N(C)c2nc(Cl)nc3ncccc23)cc1OC` yielded an IC50 (M14) of 39.5 nM, an IC50 (RPMI-7951 [1]) of 47.5 nM and an IC50 (A-375 [2]) of 39 nM.
Compound `COc1ccc2c(c1)CCCN2c1nc(Cl)nc2c(C)csc12` has an IC50 (M14) of 52.6 nM, an IC50 (RPMI-7951 [1]) of 91.3 nM and an IC50 (A-375 [2]) of 49 nM.
